According to PMC4281708 (Cancer research, 2012):
Where a chain is given by its changes, count along the chain named. Entries after “also recorded” stand apart in the source; their conditions may differ. Where two headings read alike, the source gives them in different places.

Tests used:
VCaP cells = assay: Cell viability; type: cell-based, human; conditions: for growth inhibition of VCaP cells stimulated by spironolactone: 0.1, 1 or 5μM abiraterone, 10μM bicalutamide or 10μM MDV3100, 7 days; for proliferation of VCaP (WT-AR): 1 and 10μM, CSS, 7 days
LNCaP cells = assay: Cell viability; type: cell-based, human; conditions: for growth inhibition of LNCaP cells stimulated by eplerenone / growth inhibition of LNCaP cells stimulated by spironolactone: 0.1, 1 or 5μM abiraterone, 10μM bicalutamide or 10μM MDV3100, 7 days; for proliferation of hormone-stripped LNCaP (T877A-AR): 1 and 10μM, CSS, 7 days
[1] = test system: PSA and TMPRSS2 mRNA expression in LNCaP cells; assay: Quantitative RT-PCR of AR-regulated genes, LNCaP; type: cell-based, human
How it was run: (§1)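 Cells held 24 h in phenol red-free medium with charcoal-stripped serum, then treated 5 h with test compound (0.1–10 µM) or 0.1nM R1881. After RNA extraction and cDNA synthesis, SYBR Green qPCR for PSA and TMPRSS2 used 50ng cDNA per reaction, each sample run in duplicate. Normalised to actin and GAPDH, relative to a reference sample (2^-ΔΔCt). 3 independent experiments, mean ± SEM.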

WT-AR = biological target: T1, WT-AR (Homo sapiens, UniProt P10275); assay: cell-based; type: binding
T1 sequence (P10275 1-920): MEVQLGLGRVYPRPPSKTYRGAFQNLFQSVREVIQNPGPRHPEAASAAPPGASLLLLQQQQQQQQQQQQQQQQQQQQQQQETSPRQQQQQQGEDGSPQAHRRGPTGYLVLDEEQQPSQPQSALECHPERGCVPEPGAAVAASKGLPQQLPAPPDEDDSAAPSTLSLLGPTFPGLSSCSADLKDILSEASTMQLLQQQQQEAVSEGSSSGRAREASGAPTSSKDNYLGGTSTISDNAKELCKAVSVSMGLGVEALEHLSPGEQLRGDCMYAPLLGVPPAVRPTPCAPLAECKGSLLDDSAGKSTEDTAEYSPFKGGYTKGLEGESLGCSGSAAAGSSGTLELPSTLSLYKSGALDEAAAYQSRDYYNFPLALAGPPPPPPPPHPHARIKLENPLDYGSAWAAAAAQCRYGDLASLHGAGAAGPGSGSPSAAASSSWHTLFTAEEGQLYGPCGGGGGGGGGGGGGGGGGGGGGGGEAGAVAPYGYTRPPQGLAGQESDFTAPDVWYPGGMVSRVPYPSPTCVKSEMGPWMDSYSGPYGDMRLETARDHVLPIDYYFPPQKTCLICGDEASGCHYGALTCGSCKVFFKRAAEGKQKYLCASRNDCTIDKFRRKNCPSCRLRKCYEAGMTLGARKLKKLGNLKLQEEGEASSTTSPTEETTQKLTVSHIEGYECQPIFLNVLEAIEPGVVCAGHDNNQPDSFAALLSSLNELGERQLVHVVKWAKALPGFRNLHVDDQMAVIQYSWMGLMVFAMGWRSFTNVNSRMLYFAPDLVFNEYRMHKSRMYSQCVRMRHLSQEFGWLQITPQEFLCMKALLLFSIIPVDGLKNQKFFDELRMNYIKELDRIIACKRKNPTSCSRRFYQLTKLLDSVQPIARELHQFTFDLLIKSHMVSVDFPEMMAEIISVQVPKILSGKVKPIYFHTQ

LNCaP (T877A-AR) = biological target: T2, LNCaP (T877A-AR) (Homo sapiens, UniProt P10275, T878A); assay: cell-based; type: binding
T2 sequence (P10275 1-920 T878A): T1 sequence (P10275 1-920) with T878A

DU145 = assay: Cell proliferation, DU145; type: cell-based, human; conditions: AR-negative prostate cancer cell line
T877A-AR [2] = biological target: T3, T877A-AR (Homo sapiens, UniProt P10275, T878A); assay: cell-based; type: binding
T3 sequence (P10275 1-920 T878A): T1 sequence (P10275 1-920) with T878A

[3] = test system: castration-resistant prostate cancer (CRPC); conditions: 1000mg abiraterone daily ref 1, 2; cited from earlier work
Solubility in cell media = type: physicochemical; conditions: plasma or biological fluid, kinetic from dmso stock
T877A-AR [4] = biological target: T3, T877A-AR; type: cell-based
[5] = patients ref 2; cited from earlier work
PC-3 = assay: Cell proliferation, PC-3; type: cell-based, human; conditions: AR-negative prostate cancer cell line
[6] = test system: WT or mutant human AR (T877A, G142V, P533S, T575A, H874Y, R629Q); assay: GRE2-TATA-Luc reporter assay in COS-7 cells co-transfected with AR; type: cell-based
AR = conditions: cited from earlier work
[7] = test system: WT or mutant AR (T877A, D879G, W741C, M749L, R629Q); assay: ARE3-luciferase reporter assay in PC-3 cells, WT and mutant AR panel; type: cell-based, human
W741C-AR = assay: PSA-ARE3-luc luciferase reporter assay in transfected PC-3 cells, W741C-AR; type: cell-based, human
wild-type (WT)-AR [8] = assay: PSA-ARE3-luc luciferase reporter assay in transfected PC-3 cells, WT-AR; type: cell-based, human; conditions: compared to R1881
[9] = test system: PSA and TMPRSS2 mRNA expression in VCaP cells; assay: Quantitative RT-PCR of AR-regulated genes, VCaP; type: cell-based, human; conditions: 0.1 - 10μM eplerenone, 5 hours
How it was run: as §1

[10] = 100mg eplerenone ref 6, cited from earlier work
wild-type (WT)-AR [11] = conditions: cited from earlier work
D879G-AR = assay: PSA-ARE3-luc luciferase reporter assay in transfected PC-3 cells, D879G-AR; type: cell-based, human; conditions: compared to R1881
How it was run: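 Human AR expression plasmid carrying the mutation (confirmed by sequencing) co-transfected with PSA-ARE3-luc reporter into PC-3 cells. Cells grown 30 h in phenol red-free RPMI 1640 with 10% charcoal-stripped serum, then exposed 16 h to test compound (DMSO ≤0.2%) with R1881 as reference agonist. Luminescence read after ONE Glo. Fold change vs DMSO control; EC50 by nonlinear regression; 3 independent experiments, 16 replicates.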

## CNC(=O)c1ccc(N2C(=S)N(c3ccc(C#N)c(C(F)(F)F)c3)C(=O)C2(C)C)cc1F [MDV3100]
VCaP cells
  growth inhibition of VCaP cells stimulated by spironolactone: more profound inhibition
LNCaP cells
  growth inhibition of LNCaP cells stimulated by eplerenone: more profound inhibition
  growth inhibition of LNCaP cells stimulated by spironolactone: more profound inhibition
[1]; LNCaP, 10μM eplerenone, 10μM MDV3100, 5 hours
  inhibition of induction of TMPRSS2 expression by eplerenone: more significantly than bicalutamide or abiraterone

## C[C@]12CC[C@H](O)CC1=CC[C@@H]1[C@@H]2CC[C@]2(C)C(c3cccnc3)=CC[C@@H]12 [abiraterone]
VCaP cells
  growth inhibition of VCaP cells stimulated by spironolactone: dose-proportional growth inhibition
VCaP cells; CSS with 0.1nM R1881, 7 days
  doses with significant inhibition of proliferation of VCaP: ≥ 5 µM
WT-AR
  EC50: 13.4 µM
LNCaP (T877A-AR)
  EC50: 2.6 µM
DU145
  inhibitory effect on proliferation of DU145: No inhibitory effect was observed
T877A-AR [2]
  EC50: 7.9 µM
[3]
  objective tumor responses, CRPC patients: up to 60%
Solubility in cell media
  solubility: > 25 µM
LNCaP cells
  growth inhibition of LNCaP cells stimulated by eplerenone: dose-proportional growth inhibition
  growth inhibition of LNCaP cells stimulated by spironolactone: dose-proportional growth inhibition
LNCaP cells; CSS with 0.1nM R1881, 7 days
  doses with significant inhibition of proliferation of LNCaP: ≥ 5 µM
[1]; 5μM abiraterone, 0.1nM R1881, 5 hours
  regulation of PSA and TMPRSS2 in LNCaP cells treated with abiraterone: down-regulation
T877A-AR [4]
  inhibition of activation of T877A-AR by 1μM eplerenone: significantly inhibited
[5]
  doses safely tolerated: at least 2000 mg daily
PC-3
  inhibitory effect on proliferation of PC-3: No inhibitory effect was observed
[6]; COS-7, 10nM DHT, compared with PC-3 ARE3-luciferase assay
  inhibition of R629Q-AR: Higher concentrations of abiraterone were required
[6]; COS-7, activated by 10nM DHT for 24 hours, 0.1 - 5μM
  inhibition of WT-AR, T877A-AR, G142V-AR, P533S-AR, T575A-AR and H874Y-AR: dose-proportional inhibition
AR
  binding to the AR: failed to identify binding
  effect on AR levels: dose-dependent decrease in AR levels
[7]; 0.1nM R1881, 16 hours
  inhibition of stimulated WT and mutant AR activity: dose-proportional inhibition
[7]; 1μM abiraterone
  AR inhibition: up to 32%
[7]; doses up to 25μM
  increase in reporter-luciferase activity (agonistic activity) with WT-AR or any mutation tested: did not observe an increase in reporter-luciferase activity; also recorded: no agonistic activity was observed

## CC(O)(CS(=O)(=O)c1ccc(F)cc1)C(=O)Nc1ccc(C#N)c(C(F)(F)F)c1 (stereo not shown) [bicalutamide]
W741C-AR
  activation of W741C-AR: activated

## C[C@@H]1C[C@H]2[C@@H]3CCC4=CC(=O)C=C[C@]4(C)[C@@]3(F)[C@@H](O)C[C@]2(C)[C@@]1(O)C(=O)CO [dexamethasone]
wild-type (WT)-AR [8]
  activation of WT-AR: do not activate

## COC(=O)[C@@H]1CC2=CC(=O)CC[C@]2(C)[C@@]23O[C@@H]2C[C@@]2(C)[C@@H](CC[C@@]24CCC(=O)O4)[C@H]13 [eplerenone]
VCaP cells
  proliferation of VCaP (WT-AR): only spironolactone increased the proliferation
[9]
  expression of PSA and TMPRSS2 in VCaP: not in VCaP
[10]
  Cmax: 1720 ± 280 ng/mL
[10]; read-out: Cmax (equivalent)
  Cmax: 4.2 µM
wild-type (WT)-AR [8]
  activation of WT-AR: does not activate
wild-type (WT)-AR [11]
  binding and activation of wild-type (WT)-AR: did not bind and activate
LNCaP cells
  proliferation of hormone-stripped LNCaP (T877A-AR): increased proliferation
W741C-AR
  activation of W741C-AR: does not activate
[1]; 0.1 - 10μM eplerenone, 5 hours
  expression of PSA and TMPRSS2 in LNCaP: significantly increased expression
D879G-AR
  activation of D879G-AR: does not activate

## C[C@]12C=CC(=O)C=C1CC[C@@H]1[C@@H]2C(=O)C[C@@]2(C)[C@H]1CC[C@]2(O)C(=O)CO [prednisone]
wild-type (WT)-AR [8]
  activation of WT-AR: do not activate

## CC(=O)S[C@@H]1CC2=CC(=O)CC[C@]2(C)[C@H]2CC[C@@]3(C)[C@@H](CC[C@@]34CCC(=O)O4)[C@H]12 [spironolactone]
VCaP cells
  proliferation of VCaP (WT-AR): increased the proliferation
wild-type (WT)-AR [8]
  activation of WT-AR: activates
LNCaP cells
  proliferation of hormone-stripped LNCaP (T877A-AR): increased proliferation
D879G-AR
  activation of D879G-AR: activates
